Compound activity as filed in PubChem.
PGC1a Ac signal: compounds raising PGC1a acetylation signal, primary screen, PGC1a modulator project, cell-based, U2OS, AlphaScreen, signal-increasing mode; overnight; activation, % at 15.6 µM; 0.21% of 350,000 active;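 active means every replicate reaching activation of at least 50%, whatever the mean replicate activation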;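 further: hits raise the AlphaScreen acetylation signal above neutral controls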
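System – flag-PGC1a/GCN5 U2OS cells · Quantity – 7000 U2OS cells per well · Signal – AlphaScreen proximity luminescence, anti-acetyl-lysine antibody · Schedule – overnight compound treatment, 37 °C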
* = called active by the depositor. These entries were drawn from the full list.

How did COc1nc(OCCNS(=O)(=O)c2ccc(C)cc2)nc(N(C)C)n1 do in these assays?
PGC1a Ac signal: -52.2

Results for COc1ccc(C(=O)Nc2ccc(S(=O)(=O)Nc3cc(C)nc(C)n3)cc2)cc1 ?
PGC1a Ac signal: -43.1

How did COc1ccc(C(=O)N/N=C(/C)c2cccc(NC(=O)c3ccccc3F)c2)cc1 do in these assays?
PGC1a Ac signal: -50.6

Results for C[C@@H]1CN([C@H](C)CO)C(=O)CCCn2nncc2CO[C@H]1CN(C)C(=O)Nc1cccc(F)c1 ?
PGC1a Ac signal: -56.8

Results for COc1ccccc1C(=O)Nc1ccc2c(c1)nc(CCNC(=O)c1ccco1)n2C ?
PGC1a Ac signal: 115.1*

How did Cc1cc(NC(=O)CCS(=O)(=O)c2nc(-c3ccccc3)cc(C(F)(F)F)n2)no1 do in these assays?
PGC1a Ac signal: -89.9

Results for CCN(CCNc1ccc(Cl)cc1[N+](=O)[O-])C(=O)c1cc([N+](=O)[O-])c(N(C)C)cc1OC ?
PGC1a Ac signal: -51.5

What do the screens show for `COc1cccc(C(=O)CSc2nnc(CNS(=O)(=O)c3ccc(C)cc3)n2C)c1`?
PGC1a Ac signal: -88.6

What do the screens show for `C[C@H]1CN([C@@H](C)CO)C(=O)c2cccc(NC(=O)c3nc4ccccc4s3)c2O[C@H]1CN(C)Cc1ccc(C(=O)Nc2ccccc2N)cc1`?
PGC1a Ac signal: 103.9*

Results for CNC[C@@H]1OCCCC[C@H](C)Oc2ccc(NS(=O)(=O)c3cccs3)cc2C(=O)N([C@H](C)CO)C[C@@H]1C ?
PGC1a Ac signal: -58.7

Results for Cn1cnnc1Sc1ccc(/C=C/C(=O)c2ccc(O)cc2)cc1[N+](=O)[O-] ?
PGC1a Ac signal: 58.0*

How did COc1cccc(CN2C[C@@H]3N[C@H](C2)C3c2ccc(-c3ccccc3F)cc2)c1 (stereo partly drawn) do in these assays?
PGC1a Ac signal: 108.2*

What do the screens show for `O=C1c2ccc(-c3ccc4c(c3)C(=O)N(CCCO)C4=O)cc2C(=O)N1CCCO`?
PGC1a Ac signal: -69.8

Results for COc1ccc(C#Cc2ccc([C@@H]3[C@H](CO)N4CCCCN(C(=O)Nc5ccc(F)cc5)C[C@@H]34)cc2)cc1 ?
PGC1a Ac signal: 70.5*

Results for Cc1ccc2nsnc2c1NC(=O)c1ccc([N+](=O)[O-])o1 ?
PGC1a Ac signal: -44.0

What do the screens show for `C#CC(=O)N(c1cc(OC)ccc1OC)C(C(=O)NC1CCCC1)c1cccs1` (stereo not drawn)?
PGC1a Ac signal: -88.2

Results for O=c1oc(-c2ccccc2)cc(Cl)c1Cl ?
PGC1a Ac signal: 115.0*

How did Cc1cccc(COc2ccc(/C=C3/C(=O)N(C)C(=S)N3C)cc2)c1 do in these assays?
PGC1a Ac signal: -70.6

What do the screens show for `C[C@H](CO)N1C[C@H](C)[C@@H](CN(C)C(=O)Nc2ccc(F)cc2)Oc2ncc(C#CC3CC3)cc2C1=O`?
PGC1a Ac signal: -46.5

What do the screens show for `CC(=O)n1nc2nc(C)cc(C)c2c1N`?
PGC1a Ac signal: -40.7

What do the screens show for `NS(=O)(=O)c1ccc(-c2ccc(/C=C3\C(=O)Nc4cc(Cl)ccc43)o2)cc1`?
PGC1a Ac signal: -48.6

Results for CC[C@H](C)C1OC(=O)[C@@H](C)[C@@H](CC)NC(=O)[C@H](C)N(C)C(=O)C(C)(C)C(=O)C(C)NC(=O)[C@H](Cc2ccc(OC)cc2)N(C)C(=O)[C@H](C(C)C)N(C)C(=O)CNC(=O)[C@H](CC(C)C)N(C)C(=O)CNC1=O (stereo partly drawn) ?
PGC1a Ac signal: -74.1

Results for O=C(c1nc2nc(-c3ccccc3)cc(C(F)(F)F)n2n1)N1CCCCC1 ?
PGC1a Ac signal: -41.1

How did COc1ccccc1C(=O)Nc1nnc(CCc2ccccc2)s1 do in these assays?
PGC1a Ac signal: 69.0*

Results for O=C(CSc1ccsc1[N+](=O)[O-])NCCc1ccc(Cl)cc1 ?
PGC1a Ac signal: 68.4*

What do the screens show for `CC[C@H](C)[C@@H]1OC(=O)[C@@H](C)[C@@H](CC)NC(=O)[C@H](C)N(C)C(=O)C(C)(C)C(=O)C(C)NC(=O)[C@H](Cc2ccccc2)N(C)C(=O)[C@H](C(C)C)N(C)C(=O)CNC(=O)[C@H](CC(C)C)N(C)C(=O)CNC1=O` (stereo partly drawn)?
PGC1a Ac signal: -76.1

What do the screens show for `O=C(COC(=O)Cc1ccc(S(=O)(=O)N2CCOCC2)s1)NCCc1ccccc1`?
PGC1a Ac signal: -40.7

Results for COc1ccccc1CNC(=O)C[C@@H]1CC[C@@H]2[C@H](COC[C@H](O)CN2C(=O)Nc2ccc(Cl)cc2)O1 ?
PGC1a Ac signal: -56.1

Results for Cc1[nH]c2ccccc2c1C(=O)/C=C/c1ccccc1 ?
PGC1a Ac signal: -70.7

What do the screens show for `CCOc1ccc(Nc2nc(NCc3ccco3)nc(N)c2[N+](=O)[O-])cc1`?
PGC1a Ac signal: -72.4

How did Cc1ccc(C2CC2c2n[nH]c(=S)n2-c2ccc(Cl)cc2)cc1 (stereo not drawn) do in these assays?
PGC1a Ac signal: -45.1

How did COc1ccccc1C#Cc1ccc2c(c1)O[C@@H](CN(C)Cc1cccnc1)[C@H](C)CN([C@@H](C)CO)S2(=O)=O do in these assays?
PGC1a Ac signal: -44.4

What do the screens show for `O=C(/C=C/c1ccccc1)CC(O)(c1ccccc1)C(F)(F)F` (stereo not drawn)?
PGC1a Ac signal: -41.5

Results for Fc1cccc(CN2C[C@@H]3N[C@H](C2)C3c2ccc(/C=C/c3ccccc3)cc2)c1 (stereo partly drawn) ?
PGC1a Ac signal: 65.5*

What do the screens show for `Oc1ccc(Nc2nnc(-c3ccc(O)cc3)c3ccccc23)cc1`?
PGC1a Ac signal: 63.4*

How did CCSc1ccc(NC(=O)c2cccnc2)cc1 do in these assays?
PGC1a Ac signal: 226.4*

Results for COc1ccc(C2c3c(-c4ccccc4O)n[nH]c3C(=O)N2CCc2ccc(OC)c(OC)c2)cc1 (stereo not drawn) ?
PGC1a Ac signal: 63.2*

How did Cn1nnnc1SC1CC(=O)N(c2ccccc2)C1=O (stereo not drawn) do in these assays?
PGC1a Ac signal: -43.7

What do the screens show for `Cc1cccc(NC(=O)CCC(=O)N/N=C/c2ccc(O)cc2O)c1`?
PGC1a Ac signal: 51.2*

How did CCOC(=O)c1ccc(N2C(=O)C=CC2=O)cc1 do in these assays?
PGC1a Ac signal: -45.7

Results for CCS(=O)(=O)Nc1ccc2c(c1)C(=O)N(C)C[C@@H](OC)[C@H](C)CN(Cc1ccccn1)[C@@H](C)CO2 ?
PGC1a Ac signal: -44.4

What do the screens show for `CC(C)[C@H]1COCCS(=O)(=O)N1Cc1ccccc1F`?
PGC1a Ac signal: -49.7

How did O=C(Cc1ccccn1)N[C@@H]1CC[C@@H](CCn2cc(-c3ccccc3)nn2)O[C@H]1CO do in these assays?
PGC1a Ac signal: 133.0*

Results for CC(C)c1ccc(/C=N/NC(=O)C2CCCC2)cc1 ?
PGC1a Ac signal: -46.2

Results for Cc1c(Cl)cccc1NS(=O)(=O)c1ccc2c(c1)C1C=CCC1C(c1ccc(C(=O)O)cc1)N2 (stereo not drawn) ?
PGC1a Ac signal: -107.4

What do the screens show for `CCOC(=O)C1(Cc2cccc(F)c2)CCN(Cc2ccc(COC)o2)CC1`?
PGC1a Ac signal: -44.7

How did CCC(=O)N(C)C[C@@H]1Oc2cc(C#Cc3cccnc3)ccc2S(=O)(=O)N([C@H](C)CO)C[C@H]1C do in these assays?
PGC1a Ac signal: -28.8

What do the screens show for `COc1ccc(-c2cnc3c(c2)C(=O)N([C@H](C)CO)C[C@@H](C)[C@@H](CN(C)C(=O)Nc2c(C)noc2C)O3)cc1`?
PGC1a Ac signal: -43.5

Results for CCC(=O)N1C[C@H](C)[C@@H](OC)CN(C)C(=O)c2ccc(NC(=O)Nc3ccccc3)cc2OC[C@@H]1C ?
PGC1a Ac signal: -44.8

Results for C=C1C(=O)C23CCC4C(C)(C(=O)OC)CCCC4(C)C2CCC1(O)C3 (stereo not drawn) ?
PGC1a Ac signal: -76.3
